Screening results from PubChem BioAssay.
Rows were chosen to be rich in hits. Some 3.7% of all compounds tested hit in one or more screens of this group.
KCNK3 inh – human KCNK3 channel inhibitors, primary screen, CHO cells, FluxOR thallium flux, B-score. 340,000 compounds, 0.84% hits. FluxOR fluorescence; active compounds read low. AID 602410, 2012. B-score at 10 µM;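 active = B-score under library mean minus 4 SD, starting fluorescence ratio at most library mean plus 5 SD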;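 note: more negative B-score means stronger inhibition of thallium flux through KCNK3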
hERG rescue – hERG rescue from dofetilide block, primary screen, cell-based, CHO-hERG, FluxOR thallium flux, dofetilide IC70. Voltage-gated inwardly rectifying potassium channel KCNH2 (Homo sapiens), Q12809. dofetilide IC70 present. activation (rescue from dofetilide block), less the hit threshold, % at 10 µM. 310,000 compounds, 0.51% hits;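 active = activation above the mean of controls blocked by dofetilide plus 5 SD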;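 note: thallium influx through hERG after potassium depolarization seen as dye fluorescence rise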
Kir21 block – inhibitors of mouse Kir2.1 inward-rectifier potassium channel; HEK293-Kir2.1, FluxOR thallium flux fluorescence; active compounds read low; B-score at 10 µM; 310,000 compounds, 0.85% hits; AID 1672, 2009;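 active = fluorescence ratio B-score at or below minus 3 SD of library scores, with starting-brightness B-score within 2 SD, cut at about -4.2 in these data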;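 note: channel flux triggered by added potassium and thallium sulfate stimulus; B-score of peak minus minimum fluorescence over baseline after thallium stimulus; more negative B-score means stronger Kir2.1 block with less thallium influx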
Target sequence (P35561 whole entry, looked up): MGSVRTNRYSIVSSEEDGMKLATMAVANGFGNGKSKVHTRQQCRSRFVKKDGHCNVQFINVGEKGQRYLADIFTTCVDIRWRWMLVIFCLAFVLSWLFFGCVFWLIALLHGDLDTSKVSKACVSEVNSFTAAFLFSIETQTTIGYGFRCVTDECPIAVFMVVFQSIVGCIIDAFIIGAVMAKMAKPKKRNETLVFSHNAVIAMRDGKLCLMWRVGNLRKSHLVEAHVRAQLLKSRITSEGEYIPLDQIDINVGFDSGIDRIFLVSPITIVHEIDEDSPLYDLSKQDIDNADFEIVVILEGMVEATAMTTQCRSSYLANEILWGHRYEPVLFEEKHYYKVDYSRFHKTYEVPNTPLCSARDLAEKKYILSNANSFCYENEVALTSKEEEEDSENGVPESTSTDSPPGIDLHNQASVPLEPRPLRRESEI
KCNQ1 inh – inhibitors of human KCNQ1 channel, primary screen, cell-based, thallium flux, high-throughput; CHO-K1 KCNQ1, FluxOR thallium flux fluorescence; active compounds read high; B-score at 10 µM; 310,000 compounds, 1.3% hits;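 active = compounds whose thallium flux B-score, printed positive for inhibition, exceeds three library SD while starting fluorescence stays within three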;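 note: channel opened by potassium depolarization with thallium stimulus after 20 min compound exposure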
KCNK9 inh – KCNK9 potassium channel inhibitors, primary screen, HEK293 cells, thallium flux | Potassium channel subfamily K member 9 (Homo sapiens), Q9NPC2 | FluxOR thallium flux fluorescence; active compounds read low | B-score at 10 µM | 310,000 compounds, 1.2% hits | AID 488922, 2010;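 active = ratio B-score over 3 SD below the library mean, with starting fluorescence within 5 SD of its mean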;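 note: negative B-score means less thallium flux so channel inhibition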
KCNQ1 pot – potentiators or activators of KCNQ1 channel, primary screen, cell-based, thallium flux, high-throughput | Potassium voltage-gated channel subfamily KQT member 1 (Homo sapiens), P51787 | CHO-K1 KCNQ1, thallium flux FluxOR fluorescence; active compounds read high | B-score at 10 µM | 310,000 compounds, 0.35% hits | AID 2648, 2010;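 active = fluorescence ratio B-score, a plate-corrected score, at least three library SD, with initial intensity B-score within 5 SD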
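Doses: Single concentration per compound, DMSO matched to controls | Test system: KCNQ1-transfected CHO-K1 cells | Timing: 90 min dye loading and 20 min compound exposure, both at room temperature | Measured by: Kinetic FluxOR thallium fluorescence, 10-s 1-Hz baseline, 110-s post-stimulus read | Medium: Assay buffer with matched DMSO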
KCNK9 block conf – KCNK9 potassium channel inhibitors, confirmation, HEK293 cells, thallium flux, duplicate; shares compounds with KCNK9 inh; FluxOR thallium flux fluorescence; inhibition, % at 10 µM; 4,900 compounds, 43% hits; AID 492992, 2010;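 active = thallium signal inhibited by more than 5 SD of the compound-free buffer control wells, on both duplicate plates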;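 note: 0% = assay buffer control wells without compound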
Kir2-1 spec – mouse Kir2.1 channel inhibition, confirmation, selectivity assay for KCNK9 modulator project, cell-based, HEK293, thallium flux; Kir2.1 cells, FluxOR thallium flux fluorescence; inhibition, % at 10 µM; 4,900 compounds, 4% hits; shares compounds with KCNK9 inh; AID 492993, 2010;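 active = thallium signal drop more than 5 SD beyond the mean of the no-compound control wells, seen in both duplicate plates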;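 note: signal is fluorescence rise after thallium addition divided by baseline fluorescence; plate controls were assay buffer only for no effect and full block by chlorpromazine control for full effect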
KCNK9 uninduced – thallium flux in non-induced HEK293 cells, confirmation, counter-screen for KCNK9 inhibitor project, cell-based, second counter screen, non-induced KCNK9-HEK293; shares compounds with KCNK9 inh; FluxOR thallium flux; inhibition, % at 10 µM; 4,900 compounds, 40% hits;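 active = thallium signal drop beyond 5 SD of the untreated control mean, on both duplicate plates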;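 note: plate controls were buffer only IC0 wells for no effect and SID17386958 at its maximal inhibitory level for full effect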
An asterisk follows results filed as active; i = inactive; · = not tested or not shown.

SMILES | KCNK3 inh | hERG rescue | Kir21 block | KCNQ1 inh | KCNK9 inh | KCNQ1 pot | KCNK9 block conf | Kir2-1 spec | KCNK9 uninduced
Cc1ccccc1-c1nc2cc(NC(=O)C3CC3)ccc2o1 | i | -7 | -1.6 | i | -8.7* | i | i | i | i
O=C1CCCCN1CCCC(=O)N1CCCC(Nc2ccccc2)C1 (centres undefined) | i | -10 | -3 | i | i | i | · | · | ·
O=[N+]([O-])c1cccc(-c2nc3ccccc3s/c2=N/O)c1 | i | -18 | -0.62 | i | -8.8* | i | 30%* | i | 38%*
c1ccc(SCCN2CCN(c3ccccc3)CC2)cc1 | i | -8 | 0.53 | i | i | i | i | i | i
O/N=C1\CCCc2c1nc(-c1ccccc1F)n2O | i | -8 | -1.2 | i | i | i | · | · | ·
O=C(O)COc1c(-c2ccco2)oc2ccccc2c1=O | i | -7 | -0.27 | i | i | i | · | · | ·
COc1cc(C(=O)NCCCCc2ccccc2)cc(OC)c1OC | i | -5 | 0.77 | i | i | i | · | · | ·
O=C(Nc1ccc2c(c1)N(S(=O)(=O)c1cccs1)CCC2)c1c(F)cccc1Cl | i | -13 | -0.15 | i | -11* | i | i | i | 36%*
COc1ccccc1-c1nc2c3ccccc3nc(=S)n2[nH]1 | i | -9 | 0.71 | i | i | i | · | · | ·
Cc1cc(-c2ccc(S(=O)(=O)N3CCN(C)CC3)s2)on1 | i | -5 | -0.89 | i | i | i | · | · | ·
Cc1cc(C)nc(N/C(=N\S(=O)(=O)Cc2ccccc2)Nc2ccc(F)c(Cl)c2)n1 | i | -4 | -0.06 | i | -13* | i | i | i | i
O=C(NCCCn1ccnc1)c1cc(S(=O)(=O)N2CCOCC2)c(Cl)cc1Cl | i | -7 | -0.6 | i | i | i | · | · | ·
COc1ccc(NC(=O)N2CCCc3cc(C)ccc32)c(OC)c1 | i | -16 | 0.28 | i | i | i | · | · | ·
Cc1cccc([N+](=O)[O-])c1NC(=O)CN(Cc1ccccc1)Cc1ccccc1 | i | -6 | -0.17 | i | -8.8* | i | 30%* | i | 37%*
O=C(Nc1nccs1)C1CCN(S(=O)(=O)c2c(Cl)cccc2Cl)CC1 | i | -8 | -1.2 | i | -16* | i | i | i | i
COc1ccc(N2CCN(C(=O)c3cccc(S(=O)(=O)N4CCc5ccccc54)c3)CC2)cc1 | i | · | · | · | · | · | · | · | ·
CSc1nnc(-c2ccccc2N=Cc2c(C)[nH]n(-c3ccc4ccccc4c3)c2=O)c(=O)[nH]1 | i | -13 | 0.67 | i | i | i | i | i | i
CCOC(=O)C(C)Sc1nc2c(c(-c3cccs3)c1C#N)CCC2 (centres undefined) | i | 1 | 0.34 | i | i | i | i | i | i
N#Cc1cc(-c2ccc(Cl)cc2)cnc1Sc1ccccc1 | i | -11 | 0.98 | i | i | i | · | · | ·
CCOc1ccc(C(=O)OCCCN(C)C)cc1 | i | -5 | 0.04 | i | i | i | · | · | ·
S=C(NCc1ccncc1)Nc1cc(Cl)cc(Cl)c1 | i | -14 | 0.24 | i | i | i | · | · | ·
CCOC(=O)C1CCCN(Cc2cc(Br)c(OC)cc2OC)C1 (centres undefined) | i | -12 | -0.74 | i | i | i | i | i | i
Cc1cc(NC(=O)/C=C/c2ccccc2Cl)n(-c2nc3ccccc3[nH]2)n1 | i | -8 | -1.8 | i | -9.1* | i | i | i | 26%*
Cc1ccc(S(=O)(=O)Nc2ccccc2C=Nc2cccc(C)c2C)cc1 | i | -5 | 0.72 | i | i | i | · | · | ·
O=C(CSc1ccc2nnc(-c3ccccn3)n2n1)NCc1ccco1 | i | -9 | 0.41 | i | i | i | · | · | ·
SMILES | KCNK3 inh | hERG rescue | Kir21 block | KCNQ1 inh | KCNK9 inh | KCNQ1 pot | KCNK9 block conf | Kir2-1 spec | KCNK9 uninduced
Cc1ccc(NC(=O)CCSc2nnc(C)s2)cc1 | i | -16 | 0.85 | i | i | i | · | · | ·
Cc1cc2ccccn2c1C(=O)c1ccccc1F | i | -7 | -0.37 | i | -12* | i | i | i | i
CCCC(Oc1ccc(Br)cc1)c1nc2c3cc(OC)c(OC)cc3nc(=S)n2[nH]1 (centres undefined) | i | -14 | 0.67 | i | i | i | i | i | i
Cc1c(Cl)cccc1NC(=S)N1CCN(Cc2ccc3c(c2)OCO3)CC1 | i | -8 | -0.7 | i | i | i | · | · | ·
N#CC(=C(c1ccccc1)c1ccccc1)c1ccccc1 | i | · | · | · | · | · | · | · | ·
COc1ccccc1CN1CC(C(=O)N(Cc2cnn(C)c2)C(C)C)CCC1=O (centres undefined) | i | -7 | 0.8 | i | i | i | · | · | ·
CC1=CC2=NC(=O)/C(=C\c3cccn3CCOc3cc(C)ccc3C)C(=N)N2O1 | i | -11 | -1.3 | i | -8.8* | i | 66%* | i | 29%*
CCOC(=O)C1(CCCc2ccccc2)CCN(C(=O)Cc2nonc2C)CC1 | i | -3 | 0.39 | i | i | i | i | i | i
COc1ccc(/C=C/C(=O)O)cc1S(=O)(=O)N1CCC(C)CC1 | i | -14 | 0.23 | i | i | i | · | · | ·
c1coc(CN(Cc2cccs2)Cc2nnnn2C2CCCCC2)c1 | i | -3 | -0.86 | i | i | i | · | · | ·
CC(C)CN(CCOc1cccc(N2C(=O)C3=C(CCCC3)C2=O)c1)CC(C)C | i | -9 | 0.31 | i | i | i | i | i | i
